Four compounds from ChEMBL document CHEMBL1150680, “Anti-inflammatory constituents and new pterocarpanoid of Crotalaria pallida” (J Nat Prod, 2003) can be followed below.

Structures are written as SMILES.

Series [1] relates to RAW264.7. The experiment in a line: Antiinflammatory activity in LPS-stimulated mouse RAW264.7 cells assessed as inhibition of nitric oxide production pretreated 1 hr before LPS challenge. It counts as functional, cell-based. The essentials:
(§1)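 RAW 264.7 mouse macrophage-like cells in DMEM with 10% FCS, plated at 2 × 10⁵ cells/well and adhered overnight. Pretreated with test drug or DMSO (final ≤0.5%) for 1 h at 37 °C, then stimulated with LPS (E. coli 0111:B4, 1 μg/mL) for 24 h. Nitrite in the medium was measured by Griess reaction (A550) against a NaNO₂ standard curve. Mean ± SEM, n = 3.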

For series [2], the system named is N9. Put plainly: Antiinflammatory activity in LPS/IFN-gamma-stimulated mouse N9 cells assessed as inhibition of nitric oxide production pretreated 1 hr before LPS/IFNgamma challenge.
Series [3] is described as follows: Antiinflammatory activity in fMLP/cytochalasin B stimulated rat neutrophils assessed as inhibition of beta-glucuronidase release at 3 uM preincubated for 10 mins measured 45 mins after fMLP/cytochalasin B challenge relative to control. Also on record: scale not given: the % may be the effect or the level left.
The nature of series [4]: Antiinflammatory activity in fMLP/cytochalasin B stimulated rat neutrophils assessed as lysozyme release at 1 ug/ml preincubated for 10 mins measured 45 mins after fMLP/cytochalasin B challenge relative to control. The following applies: in the assay text read “1 uM” for “1 ug/ml”. It counts as functional, Neutrophil. The essentials: (§2)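 Rat blood neutrophils were isolated in EDTA by dextran sedimentation, Ficoll-Hypaque and hypotonic lysis, then suspended in HBSS at 1 × 10⁷ cells/mL. Preincubated 10 min at 37 °C with drug or DMSO (final ≤0.5%), then challenged with fMLP (1 μM)/cytochalasin B (5 μg/mL). After 45 min, supernatant lysozyme and β-glucuronidase were expressed as percent of the Triton X-100 total content.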

A short description of series [5]: Antiinflammatory activity in fMLP/cytochalasin B stimulated rat neutrophils assessed as inhibition of lysozyme release at 10 uM preincubated for 10 mins measured 45 mins after fMLP/cytochalasin B challenge relative to control. The following applies: Neutrophil. It counts as functional. The essentials: as §2
Series [6] in a line: Antiinflammatory activity in fMLP/cytochalasin B stimulated rat neutrophils assessed as inhibition of beta-glucuronidase release at 10 uM preincubated for 10 mins measured 45 mins after fMLP/cytochalasin B challenge relative to control. More on the design: Activity: scale not given: the % may be the effect or the level left. It counts as functional, Neutrophil. The essentials:
as §2

The nature of series [7]: Antiinflammatory activity in fMLP/cytochalasin B stimulated rat neutrophils assessed as beta-glucuronidase release at 1 ug/ml preincubated for 10 mins measured 45 mins after fMLP/cytochalasin B challenge relative to control. It counts as functional, Neutrophil. The following applies: in the assay text read “1 uM” for “1 ug/ml”. A digest of the protocol: as §2
Series [8] relates to N9. Put plainly: Antiinflammatory activity in LPS/IFN-gamma-stimulated mouse N9 cells assessed as inhibition of nitric oxide production at 3 uM pretreated 1 hr before LPS/IFNgamma challenge relative to control. It counts as functional. The essentials:
(§3)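 N9 murine microglial line in Iscove's modified DMEM with 5% heat-inactivated FCS, 8 × 10⁴ cells/well. Pretreated for 1 h at 37 °C with drug or DMSO (final ≤0.5%), then stimulated with LPS (10 ng/mL) plus IFN-γ (10 unit/mL) for 24 h. Medium nitrite was read by Griess reaction at 550 nm with a NaNO₂ standard. Mean ± SEM, n = 3.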

Series [9] can be described thus: Antiinflammatory activity in fMLP/cytochalasin B stimulated rat neutrophils assessed as beta-glucuronidase release at 10 uM preincubated for 10 mins measured 45 mins after fMLP/cytochalasin B challenge relative to control. It counts as functional, Neutrophil. The essentials: as §2
Series [10] relates to RAW264.7. The experiment in a line: Antiinflammatory activity in LPS-stimulated mouse RAW264.7 cells assessed as inhibition of nitric oxide production at 30 uM pretreated 1 hr before LPS challenge relative to control. It counts as functional. A digest of the protocol: as §1
Series [11] deals with N9. Put plainly: Toxicity in LPS/IFN-gamma-stimulated mouse N9 cells assessed as LDH release at 30 uM. It counts as cell-based. The following applies: n9, 30 µM. The essentials:
(§4)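 Cytotoxicity in LPS-stimulated RAW 264.7 or LPS/IFN-γ-stimulated N9 cultures, assessed by LDH release assay and trypan blue exclusion.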

The nature of series [12]: Antiinflammatory activity in fMLP/cytochalasin B stimulated rat neutrophils assessed as inhibition of lysozyme release preincubated for 10 mins measured 45 mins after fMLP/cytochalasin B challenge. It counts as functional, cell-based. The following applies: Neutrophil. A digest of the protocol: as §2
The nature of series [13]: Antiinflammatory activity in fMLP/cytochalasin B stimulated rat neutrophils assessed as beta-glucuronidase release at 3 ug/ml preincubated for 10 mins measured 45 mins after fMLP/cytochalasin B challenge relative to control. It counts as functional, Neutrophil. The following applies: in the assay text read “3 uM” for “3 ug/ml”. A digest of the protocol: as §2
The subject of series [14] is RAW264.7. Put plainly: Antiinflammatory activity in LPS-stimulated mouse RAW264.7 cells assessed as inhibition of nitric oxide production at 3 uM pretreated 1 hr before LPS challenge relative to control. It counts as functional. The essentials:
as §1

Series [15] can be described thus: Antiinflammatory activity in fMLP/cytochalasin B stimulated rat neutrophils assessed as lysozyme release at 3 ug/ml preincubated for 10 mins measured 45 mins after fMLP/cytochalasin B challenge relative to control. It counts as functional, Neutrophil. The following applies: in the assay text read “3 uM” for “3 ug/ml”. The essentials: as §2
Series [16] can be described thus: Antiinflammatory activity in fMLP/cytochalasin B stimulated rat neutrophils assessed as inhibition of lysozyme release at 3 ug/ml preincubated for 10 mins measured 45 mins after fMLP/cytochalasin B challenge relative to control. It counts as functional. The following applies: Neutrophil. A digest of the protocol:
as §2

A short description of series [17]: Antiinflammatory activity in fMLP/cytochalasin B stimulated rat neutrophils assessed as inhibition of beta-glucuronidase release preincubated for 10 mins measured 45 mins after fMLP/cytochalasin B challenge. It counts as functional, cell-based. The following applies: Neutrophil. The essentials: as §2
Series [18] can be described thus: Antiinflammatory activity in fMLP/cytochalasin B stimulated rat neutrophils assessed as inhibition of beta-glucuronidase release at 1 ug/ml preincubated for 10 mins measured 45 mins after fMLP/cytochalasin B challenge relative to control. The following applies: in the assay text read “1 uM” for “1 ug/ml”. Also on record: scale not given: the % may be the effect or the level left. It counts as functional, Neutrophil. A digest of the protocol: as §2

Series [19] can be described thus: Antiinflammatory activity in fMLP/cytochalasin B stimulated rat neutrophils assessed as lysozyme release at 10 uM preincubated for 10 mins measured 45 mins after fMLP/cytochalasin B challenge relative to control. It counts as functional, Neutrophil. The essentials:
as §2

In series [20] the test system is RAW264.7. The experiment in a line: Antiinflammatory activity in LPS-stimulated mouse RAW264.7 cells assessed as inhibition of nitric oxide production at 10 uM pretreated 1 hr before LPS challenge relative to control. It counts as functional. The essentials: as §1
In series [21] the test system is N9. Put plainly: Antiinflammatory activity in LPS/IFN-gamma-stimulated mouse N9 cells assessed as inhibition of nitric oxide production at 10 uM pretreated 1 hr before LPS/IFNgamma challenge relative to control.
In series [22] the test system is RAW264.7. Put plainly: Toxicity in LPS-stimulated mouse RAW264.7 cells assessed as LDH release at 30 uM. It counts as cell-based. The following applies: raw264.7, 30 µM. The essentials: as §4
The test system of series [23] is N9. Put plainly: Antiinflammatory activity in LPS-stimulated mouse N9 cells assessed as inhibition of nitric oxide production at 1 uM pretreated 1 hr before LPS challenge relative to control. It counts as functional. The essentials: as §3
The nature of series [24]: Antiinflammatory activity in fMLP/cytochalasin B stimulated rat neutrophils assessed as inhibition of lysozyme release at 30 uM preincubated for 10 mins measured 45 mins after fMLP/cytochalasin B challenge relative to control. It counts as functional. The following applies: Neutrophil. The essentials: as §2
Series [25] in a line: Antiinflammatory activity in fMLP/cytochalasin B stimulated rat neutrophils assessed as beta-glucuronidase release at 30 uM preincubated for 10 mins measured 45 mins after fMLP/cytochalasin B challenge relative to control. It counts as functional, Neutrophil. A digest of the protocol: as §2
Series [26] is described as follows: Antiinflammatory activity in fMLP/cytochalasin B stimulated rat neutrophils assessed as inhibition of beta-glucuronidase release at 30 uM preincubated for 10 mins measured 45 mins after fMLP/cytochalasin B challenge relative to control. It counts as functional. The following applies: Neutrophil, read-out: INH. The essentials:
as §2

Series [27] can be described thus: Antiinflammatory activity in fMLP/cytochalasin B stimulated rat neutrophils assessed as lysozyme release at 30 uM preincubated for 10 mins measured 45 mins after fMLP/cytochalasin B challenge relative to control. It counts as functional, Neutrophil. The essentials: as §2

For the compound `CC(=N)NCc1cccc(CN)c1` [1400W], the values for the IC50 in the series on RAW264.7 [1] and in the series with N9 [2] were 2.3 µM and 3.6 µM, respectively.
For the compound `C=C(C)c1cc2c3c(ccc2o1)[C@@H]1COc2cc(O)ccc2[C@@H]1O3` [CROTAFURAN A], the Activity in [3] is 33.4%; in series [4], 54.2%; in series [6] it was 55.8%; in series [7] it was 34.7%; in series [9], 16.5%; with N9 [11], “Toxic”. In addition, the Activity is on record as 24.8% in [13]; 46.9% in series [15]; 6.9% in [18]; 23.6% in series [19]; “Toxic” in the series with RAW264.7 [22]. Moreover, the results for the inhibition at 10 µM (in [5]; with RAW264.7 [20]; in the series on N9 [21]) were 56.2%, 20.6% and 45.6%, respectively. The inhibition at 3 µM with N9 [8] was 15.4%; in the series on RAW264.7 [14] it was -5.1%. For the same compound, the 50% inhibitory concentration (IC50) was 23 µM in the series with RAW264.7 [1], 9.5 µM in series [12] and 7.8 µM in series [17]. Besides, the inhibition at 30 µM with RAW264.7 [10] turned out to be 59.5%. The inhibition at 3 µg/mL in [16] was 14%.
Consider `CC(=O)c1cc2c3c(ccc2o1)[C@@H]1COc2cc(O)ccc2[C@@H]1O3` [CROTAFURAN B], for which the inhibition at 10 µM in [5] was -7.8%; in series [6] (Rattus norvegicus, Neutrophil) it was -0.9%; in the series on RAW264.7 [20] it was 25.6%; in the series on N9 [21], 50.4%. In addition, the inhibition at 3 µM is 29% in the series with N9 [8] and 3.2% with RAW264.7 [14]. Further, the Activity in [9] is 37.7%; with N9 [11], “Toxic”; in [25], 35.3%; in [27], 55.1%; in [19], 58.9%; with RAW264.7 [22] it was “Toxic”. Also, the inhibition at 1 µM in the series on N9 [23] worked out at 4.2%. Further, the results for the IC50 in the series on RAW264.7 [1] and in the series on N9 [2] were 19 µM and 9.4 µM, respectively. In addition, the inhibition at 30 µM in series [24] is -0.4%; in the series with RAW264.7 [10] it was 64.4%; in [26], 5.1%.
As to `CN1CCN(CCCN2c3ccccc3Sc3ccc(C(F)(F)F)cc32)CC1` [TRIFLUOPERAZINE], in series [17], the IC50 worked out at 12.2 µM.
